One assay is filed under the species Homo sapiens. Kind of assay: Selectivity for human GABA-beta-3 receptor over human GABA alpha-1-beta-2-gamma-2 receptor. The gist of the method: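 Selectivity from [³H]EBOB competition binding run separately on each receptor. β3 assay: membranes (50 µg protein) from hygromycin-selected Drosophila S2 cells stably expressing human β3, copper sulfate-induced 24 h before harvest; 0.5 nM [³H]EBOB, 10 mM Na phosphate/300 mM NaCl pH 7.5, 22 °C, 70 min. α1β2γ2 assay: membranes (150 µg) from stable HEK-293 cells; 1 nM [³H]EBOB, 50 mM Na phosphate/200 mM NaCl pH 7.4, 25 °C, 90 min. Both assays: GF/B filtration, scintillation counting, nonspecific binding with 5 µM EBOB, ≥3 repeats, probit IC50, then Cheng–Prusoff Ki (Kd 5.0 and 10.7 nM).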

Assay [1] has as its target GABA A receptor alpha-1/beta-2/gamma-2 (Homo sapiens). The assay can be described thus: Displacement of [3H]EBOB from human recombinant GABA alpha-1-beta-2-gamma-2 receptor expressed in HEK293 cells. On the technique in general: Loss of bound radioactivity is the signal in a displacement assay; it reports binding, not function.
Assay [2] addresses T1, Gamma-aminobutyric acid receptor subunit beta-3 (Homo sapiens, UniProt P28472).
T1 sequence (P28472 whole entry): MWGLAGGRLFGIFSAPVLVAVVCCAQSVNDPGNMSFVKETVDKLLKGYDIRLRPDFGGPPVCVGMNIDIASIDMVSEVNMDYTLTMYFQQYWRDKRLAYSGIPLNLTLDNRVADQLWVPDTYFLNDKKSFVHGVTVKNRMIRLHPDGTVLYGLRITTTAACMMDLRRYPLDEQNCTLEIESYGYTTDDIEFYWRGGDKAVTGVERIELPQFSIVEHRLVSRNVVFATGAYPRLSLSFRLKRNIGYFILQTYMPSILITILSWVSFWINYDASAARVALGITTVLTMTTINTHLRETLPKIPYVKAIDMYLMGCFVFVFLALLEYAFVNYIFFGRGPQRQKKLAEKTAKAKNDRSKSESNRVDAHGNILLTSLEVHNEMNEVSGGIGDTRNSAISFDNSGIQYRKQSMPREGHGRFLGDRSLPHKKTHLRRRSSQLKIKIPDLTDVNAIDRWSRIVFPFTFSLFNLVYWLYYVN
The assay can be described thus: Displacement of [3H]EBOB from human recombinant GABAbeta3 receptor expressed in HEK293 cells. The class given is cell-based.

For the next assay, the system named is Musca domestica. Kind of assay: Insecticidal activity against house fly WHO/SRS assessed as mortality after 24 hrs. The class given is functional. In short, it runs like this: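 Adult female houseflies, 3–5 days post-emergence, pretreated with piperonyl butoxide (10 µg in 1 µL acetone) 1 h before topical thoracic dosing of compound in 1 µL acetone at several doses; 30 flies per dose, kept at 25 °C with sugar and water. Mortality read at 24 h, three repeats; LD50 by probit on mean mortality.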

Some results are limits rather than exact numbers.

As a reminder, the Ki is the dissociation constant of the complex between target and ligand, obtained from inhibition or displacement.

Regarding `FC(F)(F)c1cc(Cl)c(-n2cc(-c3ccccc3)nn2)c(Cl)c1`, the Ratio Ki in the assay filed under Homo sapiens was above 71.5. The Ki in assay [1] was above 9150 nM.
For `CCc1c(C)nnn1-c1c(Cl)cc(C(F)(F)F)cc1Cl`, in assay [2], the Ki amounted to 70.1 nM.
Same read-out and setting: to `CCc1nnn(-c2c(Cl)cc(C(F)(F)F)cc2Cl)c1CC` belongs 4.27 nM.
Regarding `CCCc1nnn(-c2c(Cl)cc(C(F)(F)F)cc2Cl)c1C`, the Ratio Ki in the assay listed under Homo sapiens came to 166. Further, the Ki in assay [2] amounted to 1.94 nM; in assay [1] it was 322 nM.
As for `CCCc1nnn(-c2c(Cl)cc(C(F)(F)F)cc2Cl)c1CO`, in the assay filed under Homo sapiens, the Ratio Ki turned out to be 153. Besides, the results for the inhibitory constant (Ki) in assay [2] and in assay [1] were 2.53 nM and 387 nM, respectively.
Take `CCCc1c(CCl)nnn1-c1c(Cl)cc(C(F)(F)F)cc1Cl`: the Ratio Ki in the assay listed under Homo sapiens was above 137. Moreover, the values for the inhibition constant Ki in assay [2] and in assay [1] were 66.7 nM and above 9150 nM, respectively.
Turning to `CCc1nnn(-c2c(Cl)cc(C(F)(F)F)cc2Cl)c1C`, the Ratio Ki in the assay listed under Homo sapiens was 150. The Ki in assay [2] was 7.08 nM; in assay [1], 1060 nM.
For `CCCCc1cn(-c2c(Cl)cccc2Cl)nn1`, the Ratio Ki in the assay listed under Homo sapiens is above 2.6. Also, the Ki in assay [1] is above 9150 nM.
As to `C#Cc1ccc(-n2nncc2CCCC)cc1`, the Ratio Ki in the assay listed under Homo sapiens is above 1.21. Also, in assay [1], the Ki was above 9150 nM.
Take `CCCc1nnn(-c2c(Br)cc(C(F)(F)F)cc2Br)c1C`: in the assay listed under Homo sapiens, the Ratio Ki was above 673. The values for the Ki in assay [2] and in assay [1] were 13.6 nM and above 9150 nM, respectively.
For `CCCc1nnn(-c2c(Cl)cc(C(F)(F)F)cc2Cl)c1CCl`, the Ratio Ki in the assay listed under Homo sapiens amounted to 403. Further, the Ki was found to be 0.659 nM in assay [2] and 266 nM in assay [1]. Moreover, the LD50 in the assay on Musca domestica is listed as 5.17 pmol.
`CCCCCc1cnnn1-c1c(Cl)cc(C(F)(F)F)cc1Cl`: the Ratio Ki in the assay filed under Homo sapiens was above 6.58. Also, in assay [1], the inhibition constant (Ki) is above 9150 nM.
As to `FC(F)(F)c1cc(Cl)c(-n2cc(C3CCCCC3)nn2)c(Cl)c1`, the Ratio Ki in the assay filed under Homo sapiens amounted to 127. Besides, the Ki in assay [1] turned out to be 1500 nM.
With `CCCCCCc1cn(-c2c(Cl)cc(C(F)(F)F)cc2Cl)nn1`, the Ratio Ki in the assay listed under Homo sapiens was 5.05. Moreover, the Ki in assay [1] is 1980 nM.
For `Nc1c(-c2ccccc2)nnn1-c1c(Cl)cc(C(F)(F)F)cc1Cl`, the Ratio Ki in the assay filed under Homo sapiens was determined as 57.1. Also, in assay [1], the Ki came to 1160 nM.
Take `CCCc1cnnn1-c1c(Cl)cc(C(F)(F)F)cc1Cl`: the Ratio Ki in the assay listed under Homo sapiens is above 12.1. In assay [1], the Ki is above 9150 nM.
For `CCCCc1cn(-c2c(Cl)cc(C(F)(F)F)cc2Cl)nn1`, the Ratio Ki in the assay listed under Homo sapiens came out at 362. Moreover, the inhibition constant Ki in assay [1] was found to be 1010 nM.
Take `CCCCCc1cn(-c2c(Cl)cc(C(F)(F)F)cc2Cl)nn1`: the Ratio Ki in the assay listed under Homo sapiens was 50. Moreover, the Ki in assay [1] was determined as 1390 nM.
For `CCCCc1cn(-c2ccc(Br)cc2)nn1`, the Ratio Ki in the assay filed under Homo sapiens was above 2.87. Also, in assay [1], the Ki was above 9150 nM.
Consider `CCCCc1cnnn1-c1ccc(C(F)(F)F)cc1`, for which the Ratio Ki in the assay listed under Homo sapiens was above 1.73. Besides, the inhibition constant Ki in assay [1] was above 9150 nM.
`CCCCc1cnnn1-c1c(Cl)cc(Cl)cc1Cl`: in the assay listed under Homo sapiens, the Ratio Ki is above 2.24. For the same molecule, the Ki in assay [1] is above 9150 nM.
`CCCCc1cn(-c2c(Cl)cc(Br)cc2Cl)nn1`: the Ratio Ki in the assay listed under Homo sapiens was above 293. In addition, in assay [1], the Ki was above 9150 nM.
Regarding `CCCc1c(C)nnn1-c1c(Cl)cc(C(F)(F)F)cc1Cl`, in the assay listed under Homo sapiens, the Ratio Ki is above 17. In addition, the results for the Ki in assay [2] and in assay [1] were 539 nM and above 9150 nM, respectively.
Consider `CCCCc1cn(-c2c(Cl)cc(Cl)cc2Cl)nn1`, for which, in the assay listed under Homo sapiens, the Ratio Ki was above 111. In assay [1], the Ki was above 9150 nM.
`FC(F)(F)c1cc(Cl)c(-n2nncc2-c2ccccc2)c(Cl)c1`: in the assay filed under Homo sapiens, the Ratio Ki was above 19.3. In addition, the Ki in assay [1] is above 9150 nM.
For `C#Cc1cc(Cl)c(-n2cc(CCCC)nn2)c(Cl)c1`, the Ratio Ki in the assay filed under Homo sapiens is above 264. For the same molecule, the Ki in assay [1] is above 9150 nM.
As for `CCCCCCc1cnnn1-c1c(Cl)cc(C(F)(F)F)cc1Cl`, the Ratio Ki in the assay listed under Homo sapiens is above 10.6. Further, in assay [1], the Ki is above 9150 nM.
As for `CCCCc1cnnn1-c1ccc(Br)cc1`, the Ratio Ki in the assay listed under Homo sapiens was above 3.35. Further, the Ki in assay [1] is above 9150 nM.
As for `CC(C)(C)c1cn(-c2c(Cl)cc(C(F)(F)F)cc2Cl)nn1`, the Ratio Ki in the assay listed under Homo sapiens was 470. Also, the LD50 with Musca domestica was determined as 1.86 pmol. The Ki in assay [1] is 390 nM.
Take `CCCc1nnn(-c2c(Cl)cc(C(F)(F)F)cc2Cl)c1CC`: the Ratio Ki in the assay filed under Homo sapiens was above 1130. In addition, the Ki is 8.07 nM in assay [2] and above 9150 nM in assay [1].
For `CCCc1nnn(-c2c(Cl)cc(C(F)(F)F)cc2Cl)c1CCC`, in that order: above 71.5, 128 nM and above 9150 nM.
Turning to `FC(F)(F)c1cc(Cl)c(-n2cc(CCCCl)nn2)c(Cl)c1`, in the assay listed under Homo sapiens, the Ratio Ki amounted to 378. For the same molecule, the Ki in assay [1] was found to be 616 nM.
In the case of `CCCc1c(CO)nnn1-c1c(Cl)cc(C(F)(F)F)cc1Cl`, the Ratio Ki in the assay filed under Homo sapiens is above 2.65. In addition, the Ki was 3450 nM in assay [2] and above 9150 nM in assay [1].
`CCCCc1cnnn1-c1c(Cl)cc(Br)cc1Cl`: the Ratio Ki in the assay listed under Homo sapiens is above 11.7. For the same molecule, the Ki in assay [1] was above 9150 nM.
Turning to `CCCCc1cnnn1-c1c(Cl)cccc1Cl`, the Ratio Ki in the assay filed under Homo sapiens was above 4.46. In assay [1], the Ki is above 9150 nM.
Take `CCCc1cn(-c2c(Cl)cc(C(F)(F)F)cc2Cl)nn1`: the Ratio Ki in the assay listed under Homo sapiens came out at 220. In addition, the Ki in assay [1] came out at 470 nM.
In the case of `CCCc1c(CC)nnn1-c1c(Cl)cc(C(F)(F)F)cc1Cl`, the Ratio Ki in the assay listed under Homo sapiens is above 194. The figures for the inhibitory constant (Ki) in assay [2] and in assay [1] were 47.2 nM and above 9150 nM, respectively.

These data come from ChEMBL document CHEMBL1149606, “Synthesis, 3D-QSAR, and docking studies of 1-phenyl-1H-1,2,3-triazoles as selective antagonists for beta3 over alpha1beta2gamma2 GABA receptors” (Bioorg Med Chem, 2007).
